In the library only some 2.2% were active in any assay of this set; here they are far more common.
Cneo AK release – Cryptococcus neoformans cell lysis inducers, primary screen, AK release luminescence, single concentration; C. neoformans lysis, adenylate kinase release luminescence, 4 h; normalised: neutral wells 0, clomiphene wells 100; lysis activity, % at 15 µM; 0.2% of 360,000 active; AID 651654, 2012;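 active = mean lysis activity across replicates of at least 80%, whatever share of replicates individually reach that level; inactive = mean lysis activity below 80%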
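Material: C. neoformans cells; Schedule: 4 h static compound exposure, 37 °C, read 1 h post-reagent; Measured by: adenylate kinase release luminescence; Read-out: signal increase indicating cell lysis; Controls: Clomiphene as positive lysis control.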
PglD inh – C. jejuni PglD acetyltransferase inhibitors, primary screen, biochemical, DTNB colorimetric, single point | purified PglD enzyme, DTNB colorimetric CoA detection | inhibition, % at 12.5 µM | 0.098% of 360,000 active; in the data active = inhibition above about 16%, passing the limit was not always enough
SUMO Mot1 rescue – yeast Mot1-301 growth rescue at high temperature, primary screen, SUMOylation pathway inhibitor project, S. cerevisiae, ATP luminescence, 38.5C; S. cerevisiae Mot1-301 growth rescue; percent above DMSO median, 100 means doubled; growth rescue, % at 18.8 µM; 1% of 320,000 active; AID 2716, 2010;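 active = every valid replicate shows activation above 250% relative to neutral control wells; inactive = the rest, any valid replicate at or below 250%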;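 also: OY570 slx delta 5 strain wells were the positive control but not used for scaling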
Ecoli rRNA inh – reduced GFP signal of wild-type E. coli, primary screen, bacterial rRNA inhibitor project, GFP/RFP fluorescence, OD600, single point; E. coli WT GFP vs humanized-ribosome RFP mutants, 24 h; hits give low values; DMSO median 0, no signal -100; GFP signal change (wild-type ribosome), % (test concentration not listed); 1.6% of 350,000 active; AID 720706, 2013;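 active = significant combined selectivity score with lowered wild-type GFP, culture density cut under 30%, mutant RFP and density less affected; inactive = any of these conditions unmet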
Yeast superoxide – reduction of superoxide in aged yeast, primary screen, HTS. S. cerevisiae aged cells, superoxide DHE fluorescence; hits give low values. superoxide response (% of plate mean), % at 10 µM. 0.18% of 330,000 active;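 active = superoxide response under a set limit, about three screen SD below normal, cut at about 65% in these data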;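 also: yeast aged for seven days with compound at 30 °C before DHE staining; 100% = average MFI of all compound-treated wells on the plate with controls excluded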
Numbers without * were called inactive; i = inactive; x = no result given.

SMILES	Cneo AK release	PglD inh	SUMO Mot1 rescue	Ecoli rRNA inh	Yeast superoxide
CO[C@H]1CN(C)C(=O)c2cc(NC(=O)c3ccccc3F)ccc2OC[C@H](C)N(C)C[C@H]1C	2	-2	x	-3	x
Nc1ccc(-c2nc3ccc(C(=O)O)cc3s2)cc1	x	x	-4	-16	131
CCC(=O)N1[C@@H]2Cn3c(cccc3=O)[C@H]1[C@@H](C(=O)NCc1ccccc1)[C@@H]2CO	99*	0	x	2	x
CO[C@@H]1CN(C)C(=O)c2cc(NS(=O)(=O)c3ccccc3Cl)ccc2OC[C@@H](C)NC[C@@H]1C	1	-3	x	1	x
Cc1ccc(-c2c3c(=O)n(C)c(=O)n(C)c3cn2Cc2cccnc2)cc1	1	-5	221	x	107
CC1=C(O)C(=O)OC1c1c(Cl)cccc1Cl (stereo not given)	0	-6	37	-29*	112
FC(F)Oc1ccc(-n2cc(-c3ccc(Cl)cc3)[n+]3c2CCCCC3)cc1	x	x	251	-47*	77
O=C(NCC[C@@H]1CC[C@H](NS(=O)(=O)c2cccc(Cl)c2)[C@@H](CO)O1)c1cnccn1	-2	0	x	1	x
CO[C@H]1CN(C)C(=O)c2ccc(NC(C)=O)cc2OC[C@@H](C)N(Cc2cccc(F)c2)C[C@@H]1C	x	x	x	-4	x
O=C(C[C@H]1CC[C@@H](NC(=O)NC2CCCCC2)[C@@H](CO)O1)NCc1ccccc1	-6	-1	x	-1	x
Cc1cccc(N2CCN(C(=O)CNC(=O)c3cccc([N+](=O)[O-])c3)CC2)c1C	0	-2	-19	-19*	89
C[C@H](CO)N1C[C@H](C)[C@@H](CN(C)C(=O)Nc2cccc3ccccc23)Oc2ccc(NC(=O)Nc3ccccc3)cc2C1=O	0	-3	x	0	x
O=C(CSc1ccc(-c2cccs2)nn1)NCc1ccccc1Cl	x	x	-4	x	105
CO[C@@H]1CN(C)C(=O)c2cc(NS(C)(=O)=O)ccc2OC[C@H](C)NC[C@@H]1C	x	x	x	2	x
O=C(c1ccc([N+](=O)[O-])cc1)N1C=CC(C(F)(F)F)=NCC1	x	x	346*	6	110
COCC(=O)N1C[C@@H](C)[C@@H](OC)CN(C)C(=O)c2ccc(NC(=O)NC(C)C)cc2OC[C@H]1C	71	-3	x	2	x
Cc1cc(O)c(-c2cc(C(=O)NCCc3ccc(S(N)(=O)=O)cc3)[nH]n2)cc1C	-2	-4	-12	-35*	83
Cc1noc(C)c1NC(=O)Nc1ccc2c(c1)CC(=O)N([C@@H](C)CO)C[C@@H](C)[C@H](CN(C)CC1CCCCC1)O2	-6	7	x	0	x
N/C(=N\OC(=O)c1ccc(Cl)cc1)c1nonc1N	-9	2	294*	5	108
COc1ccc(CC(=O)N2CCCC(C)C2)cc1 (stereo not given)	0	9	-10	x	102
C#CCOCCOCCOCCNc1nc(N2CCN(C(=O)CCCCCCCCCCNC(=O)[C@@H](CCC(=O)O)n3cc(CCCCCN)nn3)CC2)nc(N2CCN(C(=O)CCCCCCCCCCNC(=O)[C@H](CO)n3cc(CCCCCN)nn3)CC2)n1	1	-1	-7	x	101
O=C(C[C@@H]1C[C@@H]2c3cc(NC(=O)c4ccc5c(c4)OCO5)ccc3O[C@@H]2[C@H](CO)O1)NC1CCCCC1	-1	4	x	5	x
COc1ccc(OCc2cc(C(=O)N3CCN(C4CCCC4)CC3)no2)c(Cl)c1	-2	2	-11	-29*	111
CC(Oc1ccc2c(-c3ccccc3)cc(=O)oc2c1)C(=O)N[C@H](Cc1c[nH]c2ccccc12)C(=O)O (stereo not given in full)	0	-1	1	-24*	113
COc1ccc(CN(C)C[C@H]2OCCCC[C@@H](C)Oc3ccc(NS(=O)(=O)c4cccs4)cc3C(=O)N([C@H](C)CO)C[C@@H]2C)cc1	1	1	x	1	x
SMILES	Cneo AK release	PglD inh	SUMO Mot1 rescue	Ecoli rRNA inh	Yeast superoxide
O=C(O)/C(=C\c1ccc2ccccc2c1)c1cccc2ccccc12	x	x	-13	-47*	86
O=C(CCN1CCCCC1)N[C@H]1CC[C@H](CCNS(=O)(=O)c2ccccc2)O[C@H]1CO	23	1	x	1	x
Cc1ncc(/C=C2\C(=O)Nc3ccccc32)[nH]1	x	x	12	-19*	114
COc1cc([N+](=O)[O-])ccc1NC(=S)NNC(=O)c1ccc2c(c1)OCO2	1	-8	-2	-17*	77
Cc1scc(C(=O)NNC(=S)NC(C)c2ccccc2)c1C (stereo not given)	x	x	-7	-20*	92
O=C(C1CCOCC1)N1CC2(C1)[C@@H](c1ccccc1)[C@@H](CO)N2CCC(F)(F)F	x	x	x	3	x
COC(=O)NNC(=O)c1ccc(Cl)cc1Cl	x	x	-20	x	103
Oc1ccc(/C=N/Nc2nc(-c3ccc(Cl)cc3)cc(C(F)(F)F)n2)cc1	0	-2	4	-23*	88
Cc1ccc(Nc2nc(Cl)nc3ncn(C)c23)c(C)c1	1	-6	x	-36*	x
CC1C(=O)OC(c2ccc(Br)cc2)C(C)(C)C1=O (stereo not given)	-2	5	9	-43*	107
Cc1ccc(S(=O)(=O)N[C@H]2C=C[C@@H](CC(=O)NCc3ccccc3F)O[C@@H]2CO)cc1	-1	43	x	-1	x
Clc1ccc2nc(SCc3nnc(-c4ccccc4)o3)[nH]c2c1	1	1	650*	x	112
Cc1cccc(C2C3=C(Nc4[nH]n(-c5ccccc5)c(=O)c42)c2ccccc2C3=O)c1 (stereo not given)	x	x	x	-38*	x
O=C(/C=C/c1ccco1)NC(=S)NNC(=O)c1ccco1	-4	-3	-4	-26*	81
Cc1c(C(=O)NCCSCc2ccc(F)cc2)cnn1-c1ccc(Cl)cc1	1	6	195	-38*	87
COc1ccc2nc(NC(=O)Nc3cccc4ccccc34)sc2c1	x	x	x	-23*	115
COc1cccc(S(=O)(=O)N[C@@H]2CC[C@@H](CC(=O)NCc3ccccc3)O[C@@H]2CO)c1	0	2	x	2	x
CN(CCc1ccccn1)c1ncnc2[nH]ncc12	0	-2	-5	x	101
C[C@H]1CN([C@@H](C)CO)S(=O)(=O)c2ccc(C3=CCCCC3)cc2O[C@H]1CN(C)Cc1ccccc1F	4	-10	x	0	x
O=C(Nc1ccc(Cl)c(Cl)c1)O/N=C/c1ccncc1	15	-1	517*	-52	97
Cc1noc(C)c1S(=O)(=O)N(C)C[C@@H]1Oc2c(NC(=O)c3cnccn3)cccc2C(=O)N([C@@H](C)CO)C[C@@H]1C	114*	4	x	-4	x
